From ChEMBL document CHEMBL1122112, “Imidodisulfamides. 1. A novel class of antagonists of slow-reacting substance of anaphylaxis” (1982) come the findings set out here.

A word on the inhibition: it is the drop in the measured response relative to a control, in per cent.

Molecules are shown by their SMILES.

One test is filed under the species Cavia porcellus. The test can be described thus: Percent inhibition of slow reacting substance of anaphylaxis (SRS-A) induced contractions of isolated guinea pig ileum at 50 uM concentration. The test is classed as functional. The essentials: (§1)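 Ileum segments proximal to Peyer's patch from male albino Hartley guinea pigs (400-600 g), in modified Tyrode's at 37.5 °C gassed with 95% O2-5% CO2. Isometric contractions recorded. Partially purified guinea pig SRS-A applied at a level giving 60-80% of maximal contraction until responses are reproducible, then reapplied after incubation with compound. Controls receive vehicle. Inhibition is the mean % change in treated tissue minus the mean % change in controls. FPL-55712 serves as reference.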
In the case of `COc1ccccc1CCNS(=O)(=O)NS(=O)(=O)NCCc1ccccc1OC`, the inhibition at 50 µM turned out to be 0.2%.
Take `O=S(=O)(Nc1ccc(Br)cc1)NS(=O)(=O)Nc1ccc(Br)cc1`: the inhibition at 50 µM amounted to 47%.
Regarding `O=S(=O)(Nc1cccc(Cl)c1)NS(=O)(=O)Nc1cccc(Cl)c1`, the inhibition at 50 µM is 16%.
With `O=S(=O)(Nc1cccc(F)c1)NS(=O)(=O)Nc1cccc(F)c1`, the inhibition at 50 µM is 10%.
The same measure, in the same setting: to `O=[N+]([O-])c1ccc(CCNS(=O)(=O)NS(=O)(=O)NCCc2ccc([N+](=O)[O-])cc2)cc1` belongs 19%; to `O=S(=O)(Nc1cccc(C(F)(F)F)c1)NS(=O)(=O)Nc1cccc(C(F)(F)F)c1`, 34%; to `O=S(=O)(NCCc1cccc(C(F)(F)F)c1)NS(=O)(=O)NCCc1cccc(C(F)(F)F)c1`, 32%.
Still for that read-out and setting: to `O=S(=O)(Nc1ccc(F)cc1)NS(=O)(=O)Nc1ccc(F)cc1` belongs 1%; to `O=S(=O)(NCCc1cccc(Cl)c1)NS(=O)(=O)NCCc1cccc(Cl)c1`, 16%; to `COc1cccc(CCNS(=O)(=O)NS(=O)(=O)NCCc2cccc(OC)c2)c1`, 9%.
On the same count and under the same terms, as for `O=S(=O)(NCCc1ccc(Br)cc1)NS(=O)(=O)NCCc1ccc(Br)cc1`, the figure is 72%.
Take `Cc1cccc(NS(=O)(=O)NS(=O)(=O)Nc2cccc(C)c2)c1`: the inhibition at 50 µM was determined as 13%.
Turning to `CSc1cccc(NS(=O)(=O)NS(=O)(=O)Nc2cccc(SC)c2)c1`, the inhibition at 50 µM came out at 12%.
For `Cc1ccc(CCNS(=O)(=O)NS(=O)(=O)NCCc2ccc(C)cc2)cc1`, the inhibition at 50 µM turned out to be 1%.
Still for that read-out and setting: as for `O=S(=O)(NCCc1ccc(O)cc1)NS(=O)(=O)NCCc1ccc(O)cc1`, the figure is 7%; as for `O=S(=O)(Nc1cccc(Br)c1)NS(=O)(=O)Nc1cccc(Br)c1`, 38%; as for `N#Cc1ccc(NS(=O)(=O)NS(=O)(=O)Nc2ccc(C#N)cc2)cc1`, -8%.
Turning to `CC(=O)c1ccc(NS(=O)(=O)NS(=O)(=O)Nc2ccc(C(C)=O)cc2)cc1`, the inhibition at 50 µM was -11%.
For the compound `O=S(=O)(Nc1ccc(C(F)(F)F)cc1)NS(=O)(=O)Nc1ccc(C(F)(F)F)cc1`, the inhibition at 50 µM turned out to be 86%.
In the case of `COc1ccc(CCNS(=O)(=O)NS(=O)(=O)NCCc2ccc(OC)cc2)cc1`, the inhibition at 50 µM turned out to be 18%.
In the case of `O=S(=O)(Nc1ccc(Cl)cc1)NS(=O)(=O)Nc1ccc(Cl)cc1`, the inhibition at 50 µM was -2%.

The species entered for a further test is Cavia porcellus. The test can be described thus: Percent inhibition of slow reacting substance of anaphylaxis (SRS-A) induced contractions of isolated guinea pig ileum at 10 uM concentration. The test is classed as functional. Summed up:
as §1
On to `O=S(=O)(NCc1ccccc1)NS(=O)(=O)NCc1ccccc1`, for which the inhibition at 10 µM was determined as 0.2%.
For the compound `O=S(=O)(NCCCCc1ccccc1)NS(=O)(=O)NCCCCc1ccccc1`, the inhibition at 10 µM came out at 40%.
For the compound `O=S(=O)(NCCCCc1ccc(Cl)cc1)NS(=O)(=O)NCCCCc1ccc(Cl)cc1`, the inhibition at 10 µM came out at 22%.
As for `O=S(=O)(NCCCCCc1ccccc1)NS(=O)(=O)NCCCCCc1ccccc1`, the inhibition at 10 µM worked out at 8%.
Turning to `O=S(=O)(NCCc1ccc(Cl)c(Cl)c1)NS(=O)(=O)NCCc1ccc(Cl)c(Cl)c1`, the inhibition at 10 µM is 43%.
Same read-out and setting: to `O=S(=O)(Nc1ccc(C(F)(F)F)cc1)NS(=O)(=O)Nc1ccc(C(F)(F)F)cc1` belongs 24%.
Turning to `O=S(=O)(NCCCCCCc1ccccc1)NS(=O)(=O)NCCCCCCc1ccccc1`, the inhibition at 10 µM was 15%.
Consider `O=S(=O)(NCCc1ccccc1Cl)NS(=O)(=O)NCCc1ccccc1Cl`, for which the inhibition at 10 µM was found to be 8%.

The species entered for another test is Cavia porcellus. Put plainly: Percent inhibition of slow reacting substance of anaphylaxis (SRS-A) induced contractions of isolated guinea pig ileum at 20 uM concentration. The test is classed as functional. The essentials: as §1
Take `O=S(=O)(NCCCc1ccccc1)NS(=O)(=O)NCCCc1ccccc1`: the inhibition at 20 µM is 15%.
Turning to `O=S(=O)(NCCc1ccccc1)NS(=O)(=O)NCCc1ccccc1`, the inhibition at 20 µM stood at 7%.
On the same count and under the same terms, to `O=S(=O)(Nc1ccccc1)NS(=O)(=O)Nc1ccccc1` belongs 6%; to `O=S(=O)(NCCc1ccc(Cl)cc1)NS(=O)(=O)NCCc1ccc(Cl)cc1`, 62%.

The species entered for the next test is Cavia porcellus. Put plainly: Percent inhibition of slow reacting substance of anaphylaxis (SRS-A) induced contractions of isolated guinea pig ileum at 5 uM concentration. The test is classed as functional. The essentials: as §1
Consider `CCCCc1ccc(NS(=O)(=O)NS(=O)(=O)Nc2ccc(CCCC)cc2)cc1`, for which the inhibition at 5 µM was 5%.
As for `CCOC(=O)c1ccc(NS(=O)(=O)NS(=O)(=O)Nc2ccc(C(=O)OCC)cc2)cc1`, the inhibition at 5 µM was -5%.
For `O=S(=O)(NCCc1cccc(SC(F)(F)F)c1)NS(=O)(=O)NCCc1cccc(SC(F)(F)F)c1`, the inhibition at 5 µM was -6%.
